High-throughput results (PubChem)
Rows were chosen to be rich in hits. Some 3.1% of all compounds tested hit in one or more screens of this group.
rRNA inh HTS: inhibits bacterial ribosomal RNA function over humanized ribosomes | GFP signal change (wild-type ribosome), % (no concentration beside the values) | actives 1.6% (n = 350,000) | AID 720706 | E. coli WT GFP vs humanized-ribosome RFP mutants, fluorescence, 24 h; active compounds read low; DMSO median 0, no signal -100;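 active = significant combined selectivity score with lowered wild-type GFP, culture density cut under 30%, mutant RFP and density less affected; inactive = any of these conditions unmet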
Cneo AK release: causes C. neoformans cell lysis; adenylate kinase release luminescence, 4 h; normalised: neutral wells 0, clomiphene wells 100; lysis activity, % at 15 µM; actives 0.2% (n = 360,000); AID 651654;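 active = mean lysis activity across replicates of at least 80%, whatever share of replicates individually reach that level; inactive = mean lysis activity below 80%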
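Assay system: log-phase C. neoformans yeast / Quantity: yeast cell density of 5 × 10^6 cells/mL / Medium: fresh YPD growth medium / Compound: single dose / Timing: static 4 h at 37 °C with compound, 1 h detection / Measured by: adenylate kinase release luminescence / Read-out: lysis from increased AK signal / Benchmarks: Clomiphene as positive lysis control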
DENV2 CPE rescue: DENV2-induced cell death inhibition; CPE inhibition, % at 9.99 µM; actives 1.7% (n = 350,000); DENV2-infected cells, cytopathic effect rescue, plate reader; AID 651640; in the data active = CPE inhibition above about 20%, passing the limit was not always enough; inconclusive = no clear call, values can overlap the other calls; tested in BHK-21 cells;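 also: 0% = median of neutral control wells and 100% = median of positive control wells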
E-sel inducer: E-selectin induction on HUVECs | actives 0.37% (n = 260,000) | AID 686992 | HUVEC E-selectin immunofluorescence imaging; normalized: neutral wells 0, TNF-alpha wells 100 | activation, % at 7.58 µM;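 active = mean E-selectin-positive cell signal at least 10% of the positive control, reached in at least 60% of replicates, without over 20% cell loss; inconclusive = no rule given, readout overlaps actives, possibly toxicity-flagged; inactive = the rest, including those meeting only one limit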
Target sequence (P16581 whole entry, looked up): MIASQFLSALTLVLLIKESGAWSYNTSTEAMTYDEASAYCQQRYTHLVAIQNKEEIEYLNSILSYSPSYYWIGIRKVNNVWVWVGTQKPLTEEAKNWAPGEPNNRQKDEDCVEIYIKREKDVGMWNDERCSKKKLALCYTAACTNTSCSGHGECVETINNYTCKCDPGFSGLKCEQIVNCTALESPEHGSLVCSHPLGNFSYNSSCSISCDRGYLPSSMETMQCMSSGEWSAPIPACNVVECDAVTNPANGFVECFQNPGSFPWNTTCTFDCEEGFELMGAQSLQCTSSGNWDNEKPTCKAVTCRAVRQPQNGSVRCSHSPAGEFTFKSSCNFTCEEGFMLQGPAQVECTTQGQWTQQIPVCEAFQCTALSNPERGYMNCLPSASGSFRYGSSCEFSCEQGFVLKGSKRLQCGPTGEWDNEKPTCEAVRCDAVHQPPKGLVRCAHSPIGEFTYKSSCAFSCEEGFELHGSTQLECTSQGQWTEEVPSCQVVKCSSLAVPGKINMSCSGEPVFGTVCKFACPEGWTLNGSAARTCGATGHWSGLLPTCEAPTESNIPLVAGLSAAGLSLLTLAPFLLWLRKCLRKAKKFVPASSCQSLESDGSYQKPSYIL
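Test system: HUVEC | Signal: Immunofluorescence imaging | Read-out: Percent E-selectin-positive cells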
miR122 inh: inhibitors of miR-122 in Huh7 cells; Huh7 miR-122 Renilla luciferase sensor, 48 h; neutral wells = 0, positive control = 100; activation (reporter increase), % at 12.5 µM; actives 0.3% (n = 340,000);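 active = mean replicate activation score at least 90 and every replicate individually at or above 90; inconclusive = only one of the two criteria met; inactive = neither criterion met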;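 also: higher luciferase means less miR-122 activity so hits act as miR-122 inhibitors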
* hit, by the source's call; ? = inconclusive; . = no result shown; ! = not confirmed by another sample; [ ] = dose if it differs, or a comment.

SMILES	rRNA inh HTS	Cneo AK release	DENV2 CPE rescue	E-sel inducer	miR122 inh
Nc1ccc(C(=O)OCC(=O)N2CCc3ccccc3C2)cc1[N+](=O)[O-]	-23*	-2	5	.	6
CC(C)C[C@@H](CO)NS(=O)(=O)c1c(F)cccc1F	-7	-1	49*	0	-6
CCN(c1ccccc1)S(=O)(=O)c1ccc(Cl)c(NC(=O)CSc2n[nH]c(N)n2)c1	-19*	.	0	-1	.
O=C(Nc1cc(F)ccc1F)N1[C@@H]2CNC[C@H]1C2c1ccc(-c2ccncc2)cc1 (some centres undefined)	-1	.	-2	0	.
Cn1cnc(S(=O)(=O)N[C@@H]2C=C[C@@H](CC(=O)N3CCN(c4ccccc4)CC3)O[C@H]2CO)c1	1	3	13	0	.
CO[C@H]1CN(C)C(=O)c2ccc(NC(=O)c3cnccn3)cc2OC[C@H](C)N(CC2CC2)C[C@H]1C	2	.	2	0	.
S=C(NN=C(c1ccccc1)c1ccccn1)N(Cc1ccccn1)Cc1ccccn1	-14	.	1	0	.
COc1ccc2c3c(n(C)c2c1)[C@@H](CO)N(Cc1ccccc1)CC31CCN(C)CC1	1	.	56*	0	.
COc1ccc(/C=C/C(=O)N(Cc2cccs2)C2CCS(=O)(=O)C2)cc1 (centres undefined)	-17	-5	0	0	1
CCOc1ccc(/C=N/NC(=O)c2ccccc2O)cc1CN1CC2CC(C1)c1cccc(=O)n1C2 (centres undefined)	-8	-1	58*	.	-2
C=CCOc1ccc(CNc2ccc3[nH]c(=O)[nH]c3c2)cc1	-14*	.	9	-1	.
O=C(CC1CC1)N1CC(=O)N2[C@H](C1)[C@@H](c1ccc(-c3ccccc3)cc1)[C@@H]2CO	2	.	-4	0	.
COCCNC(=O)C[C@@H]1C[C@H]2c3cc(NC(=O)C4CCOCC4)ccc3O[C@H]2[C@H](CO)O1	2	109*	24*	0	7[16.7 µM]
COCC(=O)NC[C@H]1N[C@H](CO)[C@H]1c1ccc(C2=CCCC2)cc1	-1	97*	1	0	7[16.7 µM]
C/C=C/c1ccc2c(c1)O[C@@H](CN(C)C(=O)Cc1ccccc1)[C@H](C)CN([C@H](C)CO)S2(=O)=O	-5	-3	-1	0	13[16.7 µM]
CCCCNC(=O)C1C(c2ccccc2)=Nc2ccccc2N1C(=O)c1ccc(C(F)(F)F)cc1 (centres undefined)	-4	.	-14	0	.
CCCNC(=O)N1CCC2(CC1)CN(C(=O)c1cccnc1)[C@H](CO)c1[nH]c3cc(OC)ccc3c12	1	.	?	0	.
COc1ccc(NC(=O)Nc2ccc3c(c2)CC(=O)N([C@H](C)CO)C[C@@H](C)[C@@H](CN(C)S(=O)(=O)c2ccc(OC)cc2)O3)cc1	-3	-1	40*	0	-9[16.7 µM]
Cn1c(SCC(=O)N(Cc2ccccc2)C(C)(C)C)nc2ccccc21	-31*	6	-1	.	-7
O=C(Cc1ccccn1)N[C@H]1CC[C@@H](CC(=O)N2CCCCC2)O[C@H]1CO	2	1	-1	0	.
CCCNC(=O)N1C[C@H]2[C@@H](c3ccccc31)[C@@H](CO)N2CC1CCCCC1	-1	4	.	0	-7[16.7 µM]
Cc1ccc(NC(=S)Nc2cccc3cnccc23)cc1	-42	-2	72*	.	8
Cc1ccc(NC(=O)c2ccncc2)cc1S(=O)(=O)N(C)C	10	-3	5	.	-1
CC(C)C[C@@H]1COc2cccc(N3CCN(Cc4ccccc4F)CC3)c2S(=O)(=O)N1	-35*	.	4	0	.
COCC(=O)Nc1ccc2c(c1)C(=O)N(C)[C@H]1CC[C@H](CC(=O)NC3CCCC3)O[C@@H]1CO2	4	57	-4	0	0[16.7 µM]
SMILES	rRNA inh HTS	Cneo AK release	DENV2 CPE rescue	E-sel inducer	miR122 inh
C[C@H]1CN([C@@H](C)CO)C(=O)Cc2cc(NC(=O)CCCCCC(=O)Nc3ccccc3N)ccc2O[C@@H]1CN(C)Cc1ccc(C(F)(F)F)cc1	-4	1	-5	0	-22[16.7 µM]
O=C(c1ccccc1)N1CC2(C1)[C@@H](c1ccccc1)[C@H](CO)N2CC1CC1	-2	.	-5	0	.
C[C@H](CO)N1C[C@H](C)[C@@H](CN(C)C(=O)Nc2ccc(F)cc2)Oc2ccc(NC(=O)c3ccncc3)cc2C1=O	4	-1	-6	-3	-5[16.7 µM]
C[C@H](NC(=O)c1ncn(Cc2ccccc2)c1C(=O)N[C@@H](C)c1ccccc1)c1ccccc1	16	2	75*	0	-1
Cc1ccc2c(CN3CCCc4ccccc43)cc(=O)oc2c1C	.	1	.	.	147*
CNC[C@@H]1Oc2ccc(NC(=O)CCN3CCOCC3)cc2C(=O)N([C@H](C)CO)C[C@H]1C	-2	.	.	0	-2[16.7 µM]
CCCC(=O)Nc1ccc2c(c1)C(=O)N(C)C[C@@H](OC)[C@H](C)CN(Cc1nccs1)[C@H](C)CO2	-4	2	-1	0	.
Cc1cc(C)nc(N/N=C/C2=C(O)CC(c3ccccc3)CC2=O)n1 (centres undefined)	13	.	32*	10	.
O=C(C[C@@H]1CC[C@@H]2[C@H](COC[C@H](O)CN2C(=O)Nc2ccc(Cl)cc2)O1)NCC1CC1	-39	-3	2	0	1[16.7 µM]
CCc1ccc(OCC(O)CN2CCN(c3ccccc3)CC2)cc1 (centres undefined)	-5	-2	83*	0	4
CCCNC(=O)N1C[C@@H](C)[C@H](OC)CN(C)C(=O)c2ccc(NS(C)(=O)=O)cc2OC[C@@H]1C	4	2	-8	0	-2[16.7 µM]
C[C@H](O)C#Cc1ccc([C@H]2[C@H](CO)N3CCCCN(CC4CC4)C[C@@H]23)cc1	6	-3	-1	0	-4[16.7 µM]
O=C(CC1CC1)Nc1ccc2c(c1)[C@H]1C[C@@H](CC(=O)N3CCOCC3)O[C@@H](CO)[C@H]1O2	-2	3	4	0	6[16.7 µM]
COc1cccc([C@@H]2CC=C(C(=O)O)[C@H](c3ccccc3F)N2S(=O)(=O)c2ccc(C)cc2)c1	-12	4	21*	.	.
CCSc1nc2c(cnn2-c2ccccc2)c(=O)n1N	-17*	-2	4	0	6
CCC(=O)N1[C@H](CO)[C@H](c2ccccc2)C12CN(C(=O)c1cnccn1)C2	7	.	.	.	.
CCN1CCN(Cc2ccc(C(=O)Nc3ccc(C)c(NCc4cnc(NC(=O)OC)cn4)c3)cc2C(F)(F)F)CC1	-17*!	9	-2	0	-3
CC(C)C[C@@H]1COc2cccc(N3CCCC3)c2S(=O)(=O)N1	-28*	.	9	0	.
O=C(NCCCn1ccnc1)c1cccc(S(=O)(=O)Nc2ccc(F)cc2)c1	8	-3	3	0	142*
Cc1ccc(S(=O)(=O)NCc2ccc3c(c2)cc(C)n3C)cc1	1	0	3	63*	0
CN1C(=O)c2cc(NC(=O)c3ccc(F)c(F)c3)ccc2OC[C@@H]2O[C@@H](CC(=O)N3CCOCC3)CC[C@H]21	.	43	1	0	-10[16.7 µM]
